According to ChEMBL document CHEMBL1255290, “Characterization of a novel human immunodeficiency virus type 1 protease inhibitor, A-790742” (Antimicrob Agents Chemother, 2008):

How the values were obtained:
[1] = system: Human immunodeficiency virus 1; assay: Antiviral activity against HIV1 clone3 infected in HEK293 cells harboring A-790742-selected protease L33F, K45I, V82L, and I84V mutation assessed as reduction in viral replication by luciferase reporter gene assay relative to wild type HIV1 pNL4-3; type: functional
In short: (§1)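 Single-cycle assay: HEK-293 cells were cotransfected with luciferase-reporter HIV-1 protease clones plus a VSV-G expression vector. After 4 h, cells were replated at 2 × 10⁴/well over serial inhibitor dilutions in triplicate. Pseudovirus collected at 48 h infected fresh HEK-293 (10⁴/well). Luciferase read 48 h later gave % inhibition versus untreated and EC50. Fold change against WT pNL4-3-Luc (clones 1-4) or RF-Luc (clone 5) is the mean of three experiments.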

[2] = system: Human immunodeficiency virus 1; assay: Antiviral activity against HIV1 clone5 infected in HEK293 cells harboring A-790742-selected protease L63P, A71V, and V82G mutation assessed as reduction in viral replication by luciferase reporter gene assay relative to wild type HIV1 RF; type: functional; in short: as §1
[3] = system: Human immunodeficiency virus 1; assay: (§2) Antiviral activity against HIV1 P9 infected in human MT4 cells derived from viral passages with A-790742 harboring protease V82V/L and I84V mutation assessed as reduction in viral cytopathogenicity treated 1 hr post infection measured 5 days post infection by MTT assay relative to wild type HIV1 pNL4-3; type: functional
In short: (§3)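 For the assay, 10⁶ MT-4 cells were infected at MOI 0.003, washed after 1 h, and plated at 10⁴ cells/well with eight serial compound dilutions in triplicate (0.5% DMSO final). MTT cytopathic read-out at day 5; EC50 from dose-response fitting.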

[4] = system: Human immunodeficiency virus 1; assay: as §2, with “P21” for “P9”, “L23I, L33F, K45I, A71A/V, V77I, V82L,” for “V82V/L”; type: functional; in short: as §3
[5] = system: Human immunodeficiency virus 1; assay: Antiviral activity against HIV1 clone2 infected in HEK293 cells harboring A-790742-selected protease V82L mutation assessed as reduction in viral replication by luciferase reporter gene assay relative to wild type HIV1 pNL4-3; type: functional; in short: as §1
[6] = system: Human immunodeficiency virus 1; assay: as §2, with “P15” for “P9”, “L33L/F, K45I, V82L,” for “V82V/L”; type: functional; in short: as §3
[7] = system: Human immunodeficiency virus 1; assay: Antiviral activity against HIV1 clone1 infected in HEK293 cells harboring A-790742-selected protease I84V mutation assessed as reduction in viral replication by luciferase reporter gene assay relative to wild type HIV1 pNL4-3; type: functional; in short: as §1
[8] = system: Human immunodeficiency virus 1; assay: Antiviral activity against HIV1 clone4 infected in HEK293 cells harboring A-790742-selected protease L33F, A71V, G73S, V77I, V82L, and I84V mutation assessed as reduction in viral replication by luciferase reporter gene assay relative to wild type HIV1 pNL4-3; type: functional; in short: as §1
[9] = system: Human immunodeficiency virus 1; assay: as §2, with “P13” for “P9”, “M46I, L63P, A71V,” for “V82V/L”, “V82G” for “I84V”, “RF” for “pNL4-3”; type: functional; in short: as §3
[10] = system: Human immunodeficiency virus 1; assay: Antiviral activity against wild-type HIV1 pNL4-3 infected in human MT4 cells assessed as reduction in viral cytopathogenicity treated 1 hr post infection measured 5 days post infection in presence of 50% human serum by MTT assay; type: functional, organism-based; settings: Human immunodeficiency virus 1, pNL4-3, MT4
[11] = system: Human immunodeficiency virus 1; assay: Antiviral activity against wild-type HIV1 RF infected in human MT4 cells assessed as reduction in viral cytopathogenicity treated 1 hr post infection measured 5 days post infection in absence of human serum by MTT assay; type: functional, organism-based; settings: Human immunodeficiency virus 1, RF; in short: as §3
[12] = system: Human immunodeficiency virus 1; assay: (§4) Antiviral activity against HIV1 A17 infected in human MT4 cells harboring protease L10F, V32I, M46I, I47V, Q58E, and I84V mutation derived from viral passages with Lopinavir assessed as reduction in viral cytopathogenicity treated 1 hr post infection measured 5 days post infection by MTT assay; type: functional, organism-based; settings: Human immunodeficiency virus 1, A17, MT4; in short: as §3
[13] = system: Human immunodeficiency virus 1; assay: Antiviral activity against wild-type HIV1 pNL4-3 infected in human MT4 cells assessed as reduction in viral cytopathogenicity treated 1 hr post infection measured 5 days post infection in absence of human serum by MTT assay; type: functional, organism-based; settings: Human immunodeficiency virus 1, pNL4-3, MT4; in short: as §3
[14] = system: Human immunodeficiency virus 1; assay: as §4, with “P25” for “A17”, “L10F, G16E,” for “L10F,”, “I47A, H69Y, I84V,” for “I47V, Q58E,”, “T91S” for “I84V”; type: functional, organism-based; settings: Human immunodeficiency virus 1, P25, MT4; in short: as §3
[15] = system: Human immunodeficiency virus 1; assay: Antiviral activity against HIV1 isolate 11 infected in human MT4 cells obtained from protease inhibitor-resistant patient harboring protease L10I, I15V, K20R, E21Q, E35D, M36I, N37D, R41K, M46L, I54V, I62V, L63P, A71V, T74D, P79A, V82T, I84V, I85V, L90M, I93L mutation derived from viral passages with Lopinavir assessed as reduction in viral cytopathogenicity treated 1 hr post infection measured …; type: functional
[16] = system: Human immunodeficiency virus 1; assay: Antiviral activity against HIV1 isolate 10 infected in human MT4 cells obtained from protease inhibitor-resistant patient harboring protease L10I, I13V, K20R, L33F, E35D, M36I, N37D, I54L, Q58E, I62V, L63P, A71V, V82A, I84V, L90M mutation derived from viral passages with Lopinavir assessed as reduction in viral cytopathogenicity treated 1 hr post infection measured 5 days post infection by MTT …; type: functional
[17] = system: Human immunodeficiency virus 1; assay: Antiviral activity against HIV1 isolate 4 infected in human MT4 cells obtained from protease inhibitor-resistant patient harboring protease N37T, M46I, Q58E, I64V, T74K, V77I, V82F, L90M mutation derived from viral passages with Lopinavir assessed as reduction in viral cytopathogenicity treated 1 hr post infection measured 5 days post infection by MTT assay relative to wild type HIV1 pNL4-3; type: functional
[18] = system: Human immunodeficiency virus 1; assay: Antiviral activity against HIV1 isolate 2 infected in human MT4 cells obtained from protease inhibitor-resistant patient harboring protease L10I, I15V, G16E, K20R, E35D, M36I, R41K, I54A, R57K, Q61D, A71V, I72R, V82A, L89I, L90M, Q92K mutation derived from viral passages with Lopinavir assessed as reduction in viral cytopathogenicity treated 1 hr post infection measured 5 days post infection by …; type: functional
[19] = system: Human immunodeficiency virus 1; assay: Antiviral activity against HIV1 isolate 5 infected in human MT4 cells obtained from protease inhibitor-resistant patient harboring protease L10F, I15V, M46I, L63P, A71V, I72L, V82T, I84V, I85V, L90M mutation derived from viral passages with Lopinavir assessed as reduction in viral cytopathogenicity treated 1 hr post infection measured 5 days post infection by MTT assay relative to wild type HIV1 …; type: functional
[20] = system: Human immunodeficiency virus 1; assay: Antiviral activity against HIV1 isolate 7 infected in human MT4 cells obtained from protease inhibitor-resistant patient harboring protease L10I, M46M/L, G48V, I54V, L63P, A71V, I72M, V77I, V82A, L90M, I93L mutation derived from viral passages with Lopinavir assessed as reduction in viral cytopathogenicity treated 1 hr post infection measured 5 days post infection by MTT assay relative to wild …; type: functional
[21] = system: Human immunodeficiency virus 1; assay: Antiviral activity against HIV1 isolate 13 infected in human MT4 cells obtained from protease inhibitor-resistant patient harboring protease L10I, K14R, L33F, E34Q, R41K, K45R, M46I, I50V, K55R, L63P, A71V, G73T, V77I, V82A, L90M, I93L mutation derived from viral passages with Lopinavir assessed as reduction in viral cytopathogenicity treated 1 hr post infection measured 5 days post infection by …; type: functional
[22] = system: Human immunodeficiency virus 1; assay: Antiviral activity against HIV1 B26 infected in human MT4 cells harboring protease L33F, K45I, M46I, I50V, I54V, A71V, and V82F mutation derived from viral passages with Lopinavir assessed as reduction in viral cytopathogenicity treated 1 hr post infection measured 5 days post infection by MTT assay; type: functional, organism-based; settings: Human immunodeficiency virus 1, B26, MT4; in short: as §3
[23] = system: Human immunodeficiency virus 1; assay: Antiviral activity against HIV1 isolate 3 infected in human MT4 cells obtained from protease inhibitor-resistant patient harboring protease L10I, E35D, N37D, […], I54V, L63P, A71V, T74P, I84V, L90M, I93L mutation derived from viral passages with Lopinavir assessed as reduction in viral cytopathogenicity treated 1 hr post infection measured 5 days post infection by MTT assay relative to wild type …; type: functional
[24] = system: Human immunodeficiency virus 1; assay: Antiviral activity against HIV1 isolate 8 infected in human MT4 cells obtained from protease inhibitor-resistant patient harboring protease L10I, I13V, L33F, E34Q, R41K, M46I, I54V, K55R, R57K, Q58E, I62V, L63P, A71V, I72I/T, G73S, V82A, I84V, L90M mutation derived from viral passages with Lopinavir assessed as reduction in viral cytopathogenicity treated 1 hr post infection measured 5 days post …; type: functional
[25] = system: Human immunodeficiency virus 1; assay: Antiviral activity against HIV1 isolate 12 infected in human MT4 cells obtained from protease inhibitor-resistant patient harboring protease L10I, I13V, K20I, E35D, M36I, M46I, I50V, I54V, R57K, I62V, L63P, A71V, V82A, L89V, L90M, Q92K mutation derived from viral passages with Lopinavir assessed as reduction in viral cytopathogenicity treated 1 hr post infection measured 5 days post infection by …; type: functional
[26] = system: Human immunodeficiency virus 1; assay: Antiviral activity against HIV1 isolate 6 infected in human MT4 cells obtained from protease inhibitor-resistant patient harboring protease L10I, L24I, M46I, I54V, K55R, Q58E, L63P, I64V, A71V, V82A, T91A mutation derived from viral passages with Lopinavir assessed as reduction in viral cytopathogenicity treated 1 hr post infection measured 5 days post infection by MTT assay relative to wild type …; type: functional
[27] = system: Human immunodeficiency virus 1; assay: Antiviral activity against HIV1 isolate 9 infected in human MT4 cells obtained from protease inhibitor-resistant patient harboring protease L10I, I15I/V, K20R, L33F, E35D, M36I, N37D, R41K, K43I, M46I, I54V, I62V, L63P, A71T, I72T, V82A, I84V, L90M, I93L mutation derived from viral passages with Lopinavir assessed as reduction in viral cytopathogenicity treated 1 hr post infection measured 5 days …; type: functional

Structure (SMILES) | Ratio EC50 [1] | Ratio EC50 [2] | Ratio EC50 [3] | Ratio EC50 [4] | Ratio EC50 [5] | Ratio EC50 [6] | Ratio EC50 [7] | Ratio EC50 [8] | Ratio EC50 [9] | EC50 [10] | EC50 [14] | other results
CC(C)(C)NC(=O)[C@@H]1CN(Cc2cccnc2)CCN1C[C@@H](O)C[C@@H](Cc1ccccc1)C(=O)N[C@H]1c2ccccc2C[C@H]1O.O | 5 | 76 | 3 | 14 | 1 | 5 | 1 | 2 | 31 | – | – | –
CC(C)(C)NC(=O)[C@@H]1C[C@@H]2CCCC[C@@H]2CN1C[C@@H](O)[C@H](Cc1ccccc1)NC(=O)[C@H](CC(N)=O)NC(=O)c1ccc2ccccc2n1 | 0.4 | 28 | 3 | 5 | 1 | 4 | 1 | 1 | 21 | – | – | –
CCC[C@@]1(CCc2ccccc2)CC(O)=C([C@H](CC)c2cccc(NS(=O)(=O)c3ccc(C(F)(F)F)cn3)c2)C(=O)O1 | – | – | – | – | – | – | – | 6 | – | 7.84 µM | – | EC50 [11]: 0.204 µM; EC50 [12]: 0.36 µM; EC50 [13]: 0.184 µM
CC(C)CN(C[C@@H](O)[C@H](Cc1ccccc1)NC(=O)O[C@H]1CO[C@H]2OCC[C@H]21)S(=O)(=O)c1ccc(N)cc1 | 12 | 59 | – | – | 1 | – | 1 | 7 | – | 0.04 µM | 0.857 µM | –
CC(C)c1nc(CN(C)C(=O)N[C@H](C(=O)N[C@@H](Cc2ccccc2)C[C@H](O)[C@H](Cc2ccccc2)NC(=O)OCc2cncs2)C(C)C)cs1 [RITONAVIR] | 79 | 1386 | 26.7 | >141 | 7 | 29 | 3 | 14 | 79 | – | – | –
CC(C)CN(C[C@@H](O)[C@H](Cc1ccccc1)NC(=O)O[C@H]1CCOC1)S(=O)(=O)c1ccc(N)cc1 | 12 | 41 | 9 | 34 | 1 | 11 | 1 | 2 | 41 | – | – | –
Cc1cccc(C)c1OCC(=O)N[C@@H](Cc1ccccc1)[C@@H](O)C[C@H](Cc1ccccc1)NC(=O)[C@H](C(C)C)N1CCCNC1=O [LOPINAVIR] | – | – | – | – | – | – | – | – | – | – | > 10 µM | –
COC(=O)N[C@H](C(=O)N[C@@H](Cc1ccccc1)[C@@H](O)CN(Cc1ccc(-c2ccccn2)cc1)NC(=O)[C@@H](NC(=O)OC)C(C)(C)C)C(C)(C)C [ATAZANAVIR] | 34 | 39 | 6 | 145 | 1 | 14 | 1 | 16 | 31 | 0.011 µM | 0.355 µM | Ratio EC50 [15]: 43; Ratio EC50 [16]: 56; Ratio EC50 [17]: 5; Ratio EC50 [18]: 172; Ratio EC50 [19]: 18; EC50 [11]: 0.007 µM; Ratio EC50 [20]: 25; Ratio EC50 [21]: 5; EC50 [22]: 0.051 µM; EC50 [12]: 0.296 µM; Ratio EC50 [23]: 89; Ratio EC50 [24]: 32; EC50 [13]: 0.004 µM; Ratio EC50 [25]: 3; Ratio EC50 [26]: 15; Ratio EC50 [27]: 22
Cc1c(O)cccc1C(=O)N[C@@H](CSc1ccccc1)[C@H](O)CN1C[C@H]2CCCC[C@H]2C[C@H]1C(=O)NC(C)(C)C | 3 | 203 | 5 | >93 | 1 | 6 | 1 | 2 | 67 | – | – | –
